# Assay results published in PubChem BioAssay.
# The source made the active and inactive calls.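 Rule for the calls, unless noted: active = visual image review flags a hit and inhibition of aggregation exceeds 20%; inconclusive = visual hit but inhibition at or below 20%; inactive = no hit on visual image review.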
# How the values were obtained:
# [1] = inhibitors of TNFa-induced NFkB p65 translocation, primary screen, imaging, HUVEC, MLSMR starter and 10KST1 sets (AID 438;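 active = inhibition above 20% together with a positive visual image hit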;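 note: compound added about 3h40 before a 20 min TNFalpha stimulation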;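 for inhibition: signal is the nuclear over cytoplasmic p65 intensity ratio per well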); details: HUVEC TNFa-induced p65 nuclear translocation; cell count: measured here: nuclei count (cytotoxicity indicator), at 2.08 µM; inhibition: at 2 µM, stronger effect = higher value, 0% TNFa-plus-vehicle, 100% no-TNFa wells
# [2] = reduction of polyQ htt aggregates in cells – imaging, exon1htt(103Q)mCFP cells, high-content imaging, primary screen (AID 483); details: exon1htt(103Q)mCFP cell line, aggregate imaging, at 2 µM; inhibition of aggregation: stronger effect = higher value; nuclei count: measured here: cell count, toxicity;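 note: compound exposure lasted 3 days before fixation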;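 for nuclei count: percent of the per-plate median nuclei count of sample wells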
# [3] = endothelial E-selectin expression blockers – imaging, HUVEC, immunofluorescence, MLSMR starter and 10KST1 sets, primary screen (AID 487;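 active = visually confirmed hit in the image check and inhibition above 20%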;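 for inhibition: signal is fraction of cell area covered by stained E-selectin grains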;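 for nuclei count: 100% = median nuclei count of all wells on the same plate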); details: HUVEC TNFalpha-induced E-selectin immunofluorescence imaging, at 2 µM; inhibition: stronger effect = higher value; nuclei count: measured here: cell number, toxicity
# [4] = molecular target: Voltage-gated potassium channel subunit beta-2 (Rattus norvegicus) (UniProt P62483); experiment: inhibitors of rat Kvbeta2 reductase activity – biochemical, NADPH fluorescence, primary screen (AID 622;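 active = fluorescence slope higher than the sample average by over 3 SD, cut at about -0.22 in these data, passing the limit was not always enough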;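 note: slope of raw intensity against log time taken from 70 to 1610 s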); details: recombinant KvBeta, 4-cyanobenzaldehyde reduction, at 10 µM, stronger effect = higher value
# Voltage-gated potassium channel subunit beta-2 (Rattus norvegicus), sequence (P62483 whole entry, looked up): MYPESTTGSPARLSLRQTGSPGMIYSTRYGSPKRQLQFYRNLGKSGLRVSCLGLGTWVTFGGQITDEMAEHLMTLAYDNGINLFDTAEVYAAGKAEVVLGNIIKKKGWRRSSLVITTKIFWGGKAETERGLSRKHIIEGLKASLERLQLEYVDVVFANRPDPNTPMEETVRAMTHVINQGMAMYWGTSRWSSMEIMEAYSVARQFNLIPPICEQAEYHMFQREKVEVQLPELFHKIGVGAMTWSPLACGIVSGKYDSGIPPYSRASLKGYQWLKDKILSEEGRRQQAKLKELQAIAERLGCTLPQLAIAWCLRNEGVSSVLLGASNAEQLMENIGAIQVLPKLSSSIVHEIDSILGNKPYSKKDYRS
# [5] = molecular target: Voltage-gated potassium channel subunit beta-2 (Rattus norvegicus) (UniProt P62483); experiment: enhancers of rat Kvbeta2 NADPH turnover – biochemical, NADPH fluorescence, primary screen (AID 623;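 active = NADPH fluorescence slope more negative than the mean of all samples by about 3 SD, 99.7% confidence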;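 note: fluorescence intensity change per second fitted from 20 to 320 s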); details: Recombinant KvBeta, NADPH fluorescence decrease slope, 10 min; at 10 µM; stronger effect = lower value
# [6] = molecular target: Muscarinic acetylcholine receptor M4 (Homo sapiens) (UniProt P08173); experiment: M4-linked GIRK flux change, two-sided – cell-based, HEK293 M4/GIRK, thallium flux, BTC-AM, M4 allosteric agonist project, primary screen (AID 625;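 active = fluorescence slope after compound addition differing from the mean of all tested samples at 99.7% confidence, mostly higher but some lower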;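 note: thallium influx through GIRK channels coupled to M4 in HEK293 cells with BTC-AM dye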); details: at 10 µM, actives lie on both sides
# Muscarinic acetylcholine receptor M4 (Homo sapiens), sequence (P08173 whole entry, looked up): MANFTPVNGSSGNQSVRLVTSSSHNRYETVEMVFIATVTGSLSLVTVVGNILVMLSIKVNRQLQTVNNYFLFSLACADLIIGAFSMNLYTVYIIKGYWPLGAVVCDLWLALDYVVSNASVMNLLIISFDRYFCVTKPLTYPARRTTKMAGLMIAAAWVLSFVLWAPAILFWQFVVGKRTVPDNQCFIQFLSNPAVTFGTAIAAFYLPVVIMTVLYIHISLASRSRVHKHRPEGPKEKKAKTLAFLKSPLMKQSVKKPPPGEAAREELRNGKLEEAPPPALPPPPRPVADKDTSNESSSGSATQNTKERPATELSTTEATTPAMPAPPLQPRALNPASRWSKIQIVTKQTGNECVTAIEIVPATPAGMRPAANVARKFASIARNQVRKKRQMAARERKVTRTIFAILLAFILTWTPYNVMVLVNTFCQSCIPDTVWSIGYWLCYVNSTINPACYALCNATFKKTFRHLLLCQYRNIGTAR
# How it was run: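 assay system = HEK293 cells with M4 receptor and GIRK channels | medium = pH 7.3 thallium assay buffer | doses = 10 µM final, single point | timing = cells overnight at 37 °C, BTC-AM loading 1 h, reads 2 min total | signal = BTC-AM fluorescence, 1 Hz kinetic reads | read-out = post-addition slope, 15–24 s, of baseline-normalized fluorescence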
# [7] = blockers of RIG-like receptor reporter activation – cell-based, Sendai virus stimulus, luciferase, 10K MLSCN set, TLR/RLR signaling modifier project, primary screen (AID 602276;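 active = inhibition at or above 50% at 10 µM; inactive = inhibition below 50%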;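 note: firefly luciferase from ISG56 promoter only with Renilla not read in this screen; 0% = Sendai virus plus DMSO and 100% = medium plus DMSO without virus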); details: HEK293 RL24 IRF3 luciferase reporter, at 10 µM, stronger effect = higher value
# [8] = TLR3 IRF3 reporter activation blockers – cell-based, poly I:C stimulus, luciferase, 10K MLSCN set, primary screen (AID 602277;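 active = inhibition of the reporter signal at or above 50%; inactive = inhibition below 50%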); details: HEK293-TLR3 RL24 IRF3 luciferase reporter, at 10 µM, stronger effect = higher value
# [9] = molecular target: Alpha-2C adrenergic receptor (Homo sapiens) (UniProt P18825); experiment: compounds altering alpha2C-coupled GIRK flux – cell-based, HEK293 alpha2C/GIRK1/2, thallium flux, primary screen (AID 624;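 active = fluorescence slope after compound addition differing from the mean of all screened samples at 99.7% confidence, in either direction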;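 note: slope of fluorescence ratio to pre-addition baseline per second over 15 to 24 s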); details: thallium flux BTC fluorescence, at 10 µM, actives lie on both sides
# Alpha-2C adrenergic receptor (Homo sapiens), sequence (P18825 whole entry, looked up): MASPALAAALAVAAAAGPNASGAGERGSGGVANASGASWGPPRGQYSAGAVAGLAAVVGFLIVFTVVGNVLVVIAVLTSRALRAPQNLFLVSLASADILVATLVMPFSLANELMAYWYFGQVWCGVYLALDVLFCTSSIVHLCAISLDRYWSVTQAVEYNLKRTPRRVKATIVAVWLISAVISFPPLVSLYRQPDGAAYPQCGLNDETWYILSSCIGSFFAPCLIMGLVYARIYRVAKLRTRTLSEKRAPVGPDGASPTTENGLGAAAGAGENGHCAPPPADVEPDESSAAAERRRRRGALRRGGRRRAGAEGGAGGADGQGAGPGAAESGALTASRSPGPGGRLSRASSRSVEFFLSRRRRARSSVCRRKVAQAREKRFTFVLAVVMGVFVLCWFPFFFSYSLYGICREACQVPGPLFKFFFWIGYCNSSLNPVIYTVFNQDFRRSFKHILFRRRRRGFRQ
# [10] = inhibitors of larval lipid processing in zebrafish, primary screen, whole organism, PED6 fluorescence, gall bladder and intestine (AID 686;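 active = a full or partial loss of lipid-probe fluorescence in the fish gall bladder, intestine or both, judged by eye; inactive = no fluorescence loss, or compound toxic to the fish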;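 note: larvae 5 to 7 days old with five fish per well; signal comes from phospholipase A2 cleavage of quenched PED6 carried via bile; overnight exposure to compound and PED6 before scoring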); details: Zebrafish larvae PED6 lipid processing, fluorescence scoring; screened at 20 µM (by protocol)
# How it was run: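 Also added: quenched phospholipase substrate PED6, 100 nM final, ingested by larvae; System: zebrafish larvae, 5-7 d; Quantity: 5 larvae per well; Compound: 20 µM single dose; Schedule: overnight compound and PED6 incubation; Read-out: visual per-well fluorescence inhibition score; Measured by: By-eye fluorescence microscopy; Medium: E3.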
SMILES,cell count [1],inhibition [1],inhibition of aggregation [2],nuclei count [2] [%],inhibition [3],nuclei count [3] [%],fluorescence slope [4],NADPH fluorescence slope [5],fluorescence slope [6],inhibition [7],inhibition [8],slope [9],outcome [10]
O=C(Nc1ccccc1N1CCN(C(=O)c2ccc(Cl)cc2)CC1)c1cc2ccccc2o1,424,0% (inactive),-5.5% (inactive),101,-108% (inactive),104,-0.549 (inactive),-6.3e-06 (inactive),0.00626 (inactive),1.02% (inactive),17% (inactive),–,–
CN(CC(=O)Nc1ccncc1)S(=O)(=O)c1ccccc1,351,4.9% (inactive),11.1% (inactive),108,-141% (inactive),148,-0.432 (inactive),-7.6e-05 (inactive),0.00615 (inactive),14.3% (inactive),2.23% (inactive),–,–
CCn1c(SCC(=O)Nc2nccs2)nnc1-c1ccncc1,331,-1.4% (inactive),-8.7% (inactive),110,-20.2% (inactive),129,-0.454 (inactive),-2.4e-05 (inactive),0.00633 (inactive),14.8% (inactive),21.3% (inactive),–,–
CC1CC(=O)C2=C(C1)OC(N)=C(C#N)C2c1coc2ccccc2c1=O (centres undefined),282,-10.1% (inactive),8.2% (inactive),79.3,24.1% (inactive),82.2,-0.514 (inactive),-4.1e-05 (inactive),0.00433 (inactive),19.2% (inactive),23.4% (inactive),–,–
N#CC(C(=O)Nc1ccccc1)=C1CCCCC1,356,-8.4% (inactive),-8% (inactive),108,-98.6% (inactive),131,-0.516 (inactive),-4.4e-05 (inactive),0.0049 (inactive),-3.44% (inactive),-28.2% (inactive),–,–
O=C(COc1ccc2c(c1)OCO2)NC12CC3CC(CC(C3)C1)C2,337,-3.7% (inactive),1.3% (inactive),91.5,-142% (inactive),99.1,-0.411 (inactive),-4.1e-05 (inactive),0.00898 (inactive),-38.5% (inactive),-35.6% (inactive),–,–
CCc1cc2c(NCCC(=O)O)ncnc2s1,507,15.8% (inactive),4.4% (inactive),103,13.4% (inactive),110,-0.562 (inactive),1.3e-05 (inactive),0.00669 (inactive),12.3% (inactive),17.4% (inactive),–,–
Cc1ccc(S(=O)(=O)N(CC(=O)N2CCC(C(N)=O)CC2)c2cccc(C(F)(F)F)c2)cc1,327,1% (inactive),-0.2% (inactive),112,-15.7% (inactive),114,-0.556 (inactive),5.5e-06 (inactive),0.00443 (inactive),25.2% (inactive),25.1% (inactive),–,–
CSc1nnc2c3ccccc3n(CCc3ccccc3)c2n1,665,-0.5% (inactive),20.5% (inactive),83.8,19.4% (inactive),104,-0.342 (inactive),1.9e-05 (inactive),0.00531 (inactive),-13.2% (inactive),-163% (inactive),–,–
CC1(C)CC(=O)C2=C(C1)N(Cc1ccco1)C(=O)C2(NC(=O)C1CCCCC1)C(F)(F)F (centres undefined),670,-2.6% (inactive),9.8% (inactive),111,-51% (inactive),116,-0.453 (inactive),-6.1e-05 (inactive),0.00581 (inactive),16.7% (inactive),21.1% (inactive),–,–
O=C(C1CCN(S(=O)(=O)c2ccc(-n3cnnn3)cc2)CC1)N1CCN(c2ccccc2)CC1,464,4.2% (inactive),3.7% (inactive),76.8,-101% (inactive),120,-0.569 (inactive),-4.3e-05 (inactive),0.00595 (inactive),18.7% (inactive),18.2% (inactive),–,–
CCOc1ccc(CN2CCN(c3cc(C)nc4c5c(C)cc(C)nc5nn34)CC2)cc1,361,-7.1% (inactive),5% (inactive),108,1.9% (inactive),114,-0.385 (inactive),1.9e-05 (inactive),0.00419 (inactive),11.7% (inactive),22.8% (inactive),–,–
COc1ccc(C(C(C(=O)c2cccs2)N2CCOCC2)N2CCOCC2)cc1OC (centres undefined),704,3.6% (inactive),6.6% (inactive),115,15.2% (inactive),106,-0.603 (inactive),-3.1e-05 (inactive),0.00372 (inactive),8.73% (inactive),2.75% (inactive),–,–
COc1ccc(OC)c(NC(=O)C2CCN(c3cc(-c4ccccc4)nc4ncnn34)CC2)c1,449,2.1% (inactive),17% (inactive),95,–,150,-0.528 (inactive),1.4e-05 (inactive),0.00653 (inactive),15% (inactive),15.1% (inactive),–,–
Cn1c(=O)oc2cc(S(=O)(=O)N3CCC(C(=O)Nc4ccc(OC(F)(F)F)cc4)CC3)ccc21,261,6.9% (inactive),19.4% (inactive),103,-19.6% (inactive),75.1,-0.572 (inactive),-1.9e-05 (inactive),0.00653 (inactive),12.1% (inactive),17% (inactive),–,–
CCOC(=O)c1ccc(-c2c(C(=O)OCC)oc3cc(O)c(CC)cc3c2=O)o1,676,6.9% (inactive),10.3% (inactive),104,-22.1% (inactive),100,-0.602 (inactive),-2.5e-05 (inactive),0.00385 (inactive),15.3% (inactive),7.61% (inactive),–,–
COc1ccc(OCc2nc(N)nc(Nc3cccc(C)c3C)n2)cc1,369,3.3% (inactive),-10.8% (inactive),102,–,–,-0.446 (inactive),-1e-06 (inactive),–,4.49% (inactive),29% (inactive),0.00333 (inactive),–
CC(C)C12CN3CC(C(C)C)(CN(C1)C3c1ccc3c(c1)OCO3)C2=O (centres undefined),412,10.8% (inactive),-9.1% (inactive),98.4,–,–,-0.304 (inactive),-1e-05 (inactive),–,11.3% (inactive),20.8% (inactive),0.00697 (inactive),inactive
Nc1nc(C(=O)N2CCOCC2)nn1S(=O)(=O)c1ccc(Cl)cc1,177,23.2% (active),-3.7% (inactive),103,–,145,-0.59 (inactive),-2.7e-05 (inactive),0.00923 (inactive),11% (inactive),15.9% (inactive),–,–
O=C1CC(=O)N(Cc2cccs2)C(=O)N1,336,4.7% (inactive),12.5% (inactive),98.3,–,116,-0.632 (inactive),5.3e-05 (inactive),0.00466 (inactive),1.08% (inactive),6.01% (inactive),–,–
